Rpn11 inh = Rpn11 (PSMD14) deubiquitinase inhibitors, primary screen, biochemical, fluorescence polarization, uHTS | 26S proteasome non-ATPase regulatory subunit 14 (Homo sapiens), O00487 | inhibition, % at 20 µM | hit rate 0.59% among 360,000 | AID 588493, 2011 | human 26S proteasome, Ub4-pepOG fluorescence polarization; 20S core pre-blocked with epoxomicin;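 active = inhibition at 20 µM, scaled to each plate's controls, above about 33%, limit read from the data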
SUMO1 PPI mod = modulators of SUMO1 protein-protein interactions, primary screen, biochemical, uHTS | SUMO1 binding to a labelled peptide, TR-FRET, 1 h | inhibition, % at 20 µM | hit rate 0.33% among 360,000; in the data active = inhibition above about 37%
DNMT1 block = human DNMT1 methyltransferase inhibitors, primary screen, biochemical, molecular beacon, fluorescence, HinP1I cleavage, uHTS. DNA (cytosine-5)-methyltransferase 1 (Homo sapiens), P26358. inhibition (reported as % activation of signal), % at 10 µM. hit rate 0.83% among 360,000. AID 588458, 2011; in the data active = inhibition above about 50%
Scp1 inh = Scp-1 phosphatase inhibitors, primary screen, biochemical, colorimetric, uHTS | Carboxy-terminal domain RNA polymerase II polypeptide A small phosphatase 1 (Homo … | Recombinant Scp1, phosphopeptide, malachite green phosphate absorbance | inhibition, % at 20 µM | hit rate 0.88% among 340,000 | AID 493091, 2011;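 active = inhibition above about 50% at 20 µM, limit read from the data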
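Material – SCP-1 phosphatase catalytic domain, residues 76-261 · Buffer or medium – Acidic Tris acetate buffer with magnesium and detergent · Also added – Phospho 17-mer peptide substrate · Compound – single 20 µM dose, 1% DMSO · Times – 45 min room-temperature reaction, 5 min colour, 30 min stabiliser · Technique – Phosphate-binding colour reagent, absorbance read at 630 nm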
STEP inh = STEP phosphatase inhibitors, primary screen, biochemical, fluorescence intensity, uHTS; inhibition, % at 20 µM; Tyrosine-protein phosphatase non-receptor type 5 (Homo sapiens), P54829; hit rate 0.25% among 360,000; recombinant STEP, OMFP fluorogenic substrate;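 active = inhibition at 20 µM, scaled per plate between control wells, above about 37%, limit read from the data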
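System: STEP (striatal-enriched tyrosine phosphatase) enzyme, cell-free; medium: Bis-Tris pH 6.0 buffer with DTT, detergent; dosing: 20 µM, 1% DMSO; times: reaction 20 min, ambient temperature; detection: fluorescence, 480/540 nm; read-out basis: normalized % inhibition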
LMPTP inh = LMPTP phosphatase inhibitors, primary screen, biochemical, fluorescence intensity, uHTS; inhibition, % at 20 µM; Low molecular weight phosphotyrosine protein phosphatase (Homo sapiens), P24666; AID 651560, 2012; recombinant LMPTP-A, OMFP fluorogenic substrate; hit rate 0.22% among 360,000;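 active = compounds that cut the enzyme signal by at least half of the control window in the single-dose screen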
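Test system: LMPTP-A phosphatase enzyme; input: 0.625 nM LMPTP-A final; reagent: OMFP substrate, 400 µM final; compound dosing: 20 µM single dose, 3% DMSO; incubation: 50 min dark incubation at room temperature; measured by: endpoint fluorescence intensity from OMFP dephosphorylation; measure: % inhibition relative to no-enzyme and uninhibited control wells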
Rpn11 inh conf = Rpn11 (PSMD14) deubiquitinase inhibitors, confirmation, biochemical, fluorescence polarization, single concentration; shares compounds with Rpn11 inh; purified human 26S proteasome, Ub4-pepOG fluorescence polarization; proteasome pretreated with epoxomicin; inhibition, % at 20 µM; hit rate 29% among 1,900
MMP-2 counter = MMP-2 enzyme inhibition, confirmation, counter-screen for RPN11 inhibitor project, biochemical, fluorescence, single concentration. shares compounds with Rpn11 inh. recombinant MMP-2, FRET peptide cleavage fluorescence. inhibition, % at 20 µM. hit rate 4% among 1,900;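 note: human MMP-2 activated beforehand with APMA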
Thrombin FP = bovine thrombin protease inhibition, confirmation, counter-screen for Rpn11 inhibitor project, biochemical, fluorescence polarization, single concentration. shares compounds with Rpn11 inh. bovine thrombin cleavage of Ub4-pepOG. inhibition, % at 20 µM. hit rate 13% among 1,900;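 active = mean inhibition at least 40% at 20 µM, or signal 3 deviations below plate average, so some actives read negative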
Target sequence (P00735 whole entry, looked up): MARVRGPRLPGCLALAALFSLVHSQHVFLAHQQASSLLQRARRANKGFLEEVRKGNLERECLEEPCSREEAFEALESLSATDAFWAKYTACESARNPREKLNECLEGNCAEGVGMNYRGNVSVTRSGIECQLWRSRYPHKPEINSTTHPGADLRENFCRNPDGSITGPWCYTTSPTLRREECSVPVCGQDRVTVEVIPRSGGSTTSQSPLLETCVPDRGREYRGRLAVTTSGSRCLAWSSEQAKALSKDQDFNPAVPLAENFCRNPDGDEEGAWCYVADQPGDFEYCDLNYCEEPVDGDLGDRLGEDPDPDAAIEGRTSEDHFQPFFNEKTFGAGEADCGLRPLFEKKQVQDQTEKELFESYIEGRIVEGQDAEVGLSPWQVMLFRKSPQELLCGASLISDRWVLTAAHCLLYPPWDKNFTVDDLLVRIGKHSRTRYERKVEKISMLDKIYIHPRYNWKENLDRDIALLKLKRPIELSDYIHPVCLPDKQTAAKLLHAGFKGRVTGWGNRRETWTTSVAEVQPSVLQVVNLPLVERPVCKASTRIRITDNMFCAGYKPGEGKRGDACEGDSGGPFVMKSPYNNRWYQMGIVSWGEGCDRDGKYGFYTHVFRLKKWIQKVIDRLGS
Each line names hits and unclear results; the compound was inactive in the other large screens (follow-up assays come after a bar, where shown). In the library only some 2.3% were active in any assay of this set; here they are far more common. Cut-off read from the data, not from the text of the source, unless noted: active = inhibition above about 40%; inactive = the rest.

COc1cc(Cn2c3ccc(NC(=O)CCc4ccc(O)cc4)cc3c(=O)n2C)ccc1F	none (no result: Scp1 inh)
CC1CCN(C(=O)CSc2nc(C(C)C)nc3c2c(=O)n(C)c(=O)n3C)CC1	none
COC(=O)c1sc(NC(=S)NC(=O)c2cccc(C)c2)nc1C	none
O=C(Nc1c[nH]c(=O)[nH]c1=O)c1ccc2c(c1)C(=O)N(c1cccc([N+](=O)[O-])c1)C2=O	Rpn11 inh 57, DNMT1 block 58 | Rpn11 inh conf inactive | MMP-2 counter inactive | Thrombin FP inactive
COc1ccc(S(=O)(=O)N2CC(O)CC2C(=O)OCc2nc3sc(C)c(C)c3c(=O)[nH]2)cc1 (centres undefined)	Rpn11 inh 47 | Rpn11 inh conf inactive | MMP-2 counter inactive | Thrombin FP inactive
Clc1ccc(C2Nc3ccccc3-n3cccc32)cc1 (centres undefined)	Rpn11 inh 54 | Rpn11 inh conf inactive | MMP-2 counter inactive | Thrombin FP inactive
O=C(CCN1C(=O)/C(=C/C=C/c2ccccc2)SC1=S)Nc1nccs1	none
Cn1c(-c2c(N)n(CCCc3ccccc3)c3nc4ccccc4nc23)nc2ccccc21	Rpn11 inh 44 | Rpn11 inh conf inactive | MMP-2 counter inactive | Thrombin FP inactive
CC(C)C(=O)NC(=S)/C=C1/N(C)c2ccccc2C1(C)C	none (not shown: Rpn11 inh)
Nc1c(-c2ccccc2)c(CSc2nc3ccccc3[nH]2)nn1-c1cccc(Cl)c1	Rpn11 inh 63 | Rpn11 inh conf 42 | MMP-2 counter inactive | Thrombin FP inactive
COCCN(C(=O)COC(=O)/C=C/c1ccc(SC)cc1)c1c(N)n(Cc2ccccc2)c(=O)[nH]c1=O	none
CCCCOC(=O)c1ccc(NC(=O)C(CCS(C)(=O)=O)NC(C)=O)cc1 (centres undefined)	Rpn11 inh 36 | Rpn11 inh conf inactive | MMP-2 counter inactive | Thrombin FP inactive
CC(=O)Nc1cc(C(N)=O)c(Cl)cc1Cl	none
O=C1NC(=Nc2ccccc2)/C(=C/c2ccco2)S1	none
Cc1cc(C)nc(CCNC(=O)c2cc(COc3ccccc3)on2)n1	none
CS(=O)(=O)N(CC(=O)Nc1ccc2c(c1)OCCO2)c1ccc2c(c1)OCO2	Rpn11 inh 150 | Rpn11 inh conf inactive | MMP-2 counter inactive | Thrombin FP inactive
CCNc1c(NS(=O)(=O)c2ccc(F)c(Cl)c2)c(=O)oc2ccccc12	none
COC1=C/C(=C/c2c(N)n3cc(C)sc3nc2=O)C=CC1=O	none (not shown: Rpn11 inh)
CSCCNC(=O)C1(C)CCN1C(=O)CCc1ccccc1 (centres undefined)	none (no result: Scp1 inh)
CC(C)(C)n1nnnc1C(c1cc2ccccc2o1)N(CCC#N)Cc1ccccc1 (centres undefined)	none (no result: Rpn11 inh, DNMT1 block, Scp1 inh, STEP inh)
COc1ccc2cc(C(=O)NCc3ccccc3)[nH]c2c1	none
COC(=O)c1c(-c2cccnc2)csc1NC(=O)c1ccc2c(c1)OCO2	Rpn11 inh 52 | Rpn11 inh conf 52 | MMP-2 counter inactive | Thrombin FP inactive
COc1ccc(CN2CCNC(=O)C2CC(=O)N(C)Cc2nc(C)cs2)c(OC)c1 (centres undefined)	none
O=C(CN(C1CCCCC1)S(=O)(=O)c1ccccc1)N1CCCC1	Rpn11 inh 37 | Rpn11 inh conf inactive | MMP-2 counter inactive | Thrombin FP inactive
CN1CCc2c(sc3c2C(=O)NC(c2cn(Cc4ccccc4)c4ccccc24)N3)C1 (centres undefined)	Rpn11 inh 57 | Rpn11 inh conf 59 | MMP-2 counter inactive | Thrombin FP 41
Cc1cccc(NC(=O)/C(=C\c2ccco2)NC(=O)c2cccs2)c1	Rpn11 inh 32 | Rpn11 inh conf inactive | MMP-2 counter inactive | Thrombin FP inactive
Cc1ccc(N2C(=S)N=C(Nc3ccccc3C)C23CCOC(C)(C)C3)cc1 (centres undefined)	none
Cc1nc(-c2ccc(C(=O)Nc3ccc(F)cc3)cc2)cs1	Rpn11 inh 61 | Rpn11 inh conf inactive | MMP-2 counter inactive | Thrombin FP inactive
CCCN(CCC)CC(O)Cn1cc(/C=C/C(=O)c2ccccc2)c2ccccc21 (centres undefined)	Rpn11 inh 39 | Rpn11 inh conf inactive | MMP-2 counter inactive | Thrombin FP inactive
O=C(c1ccc2c(c1)OCO2)N(Cc1ccco1)C1(C(=O)NC2CCCCC2)CCCCC1	none
CCOc1cc(C(c2c(C)[nH][nH]c2=O)c2c(C)[nH][nH]c2=O)ccc1OS(=O)(=O)c1ccc(C)cc1	Rpn11 inh 103 | Rpn11 inh conf inactive | MMP-2 counter inactive | Thrombin FP inactive
CCN(C[C@H]1N[C@@](CC)(C(=O)OC)[C@H]2C(=O)N(C)C(=O)[C@@H]12)C(=O)Nc1ccc(C)cc1	none
O=C(CN1C(=O)c2ccccc2S1(=O)=O)NCCSc1ccccc1	Rpn11 inh 41 | Rpn11 inh conf inactive | MMP-2 counter inactive | Thrombin FP inactive
O=C(COc1ccc([N+](=O)[O-])cc1Cl)NCC1CCCO1 (centres undefined)	none
Cc1ccc(S(=O)(=O)N2CCC(C(=O)O)CC2)cc1	none
Cc1cc(C)c2c(N)c(C(=O)N/N=C/c3cccs3)sc2n1	Rpn11 inh 95 | Rpn11 inh conf 58 | MMP-2 counter inactive | Thrombin FP 41
CCOC(=O)N1C(=O)NC(=O)C1c1ccc(OC)cc1 (centres undefined)	none
CCc1ccc(/C=C/c2c[nH]c3ccccc23)[n+](CC)c1	Rpn11 inh 50 | Rpn11 inh conf inactive | MMP-2 counter inactive | Thrombin FP 43

Source: PubChem BioAssay
